# Results from ChEMBL document CHEMBL1128745 (J Med Chem, 1995).
# Tests used:
# [1] = target: T1, Type-2 angiotensin II receptor (Rattus norvegicus, UniProt P35351); assay: Inhibition of [125I]-[Sar1,Ile8]Ang II binding at rat angiotensin II (type 2) receptor.
# T1 sequence (P35351 whole entry): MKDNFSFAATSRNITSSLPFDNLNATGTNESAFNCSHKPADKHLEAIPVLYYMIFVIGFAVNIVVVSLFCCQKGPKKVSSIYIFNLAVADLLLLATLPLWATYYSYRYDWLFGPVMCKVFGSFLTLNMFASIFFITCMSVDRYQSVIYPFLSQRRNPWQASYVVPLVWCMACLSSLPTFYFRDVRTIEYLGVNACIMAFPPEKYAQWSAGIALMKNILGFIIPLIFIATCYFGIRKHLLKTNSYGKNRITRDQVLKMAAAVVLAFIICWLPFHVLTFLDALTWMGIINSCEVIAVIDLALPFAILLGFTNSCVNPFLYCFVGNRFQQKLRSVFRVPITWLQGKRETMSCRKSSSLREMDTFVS
# How it was run: (§1)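 AT2 binding uses rat isolated adrenal membrane homogenates with 10^-6 M losartan present. [125I][Sar1,Ile8]Ang II is the radioligand, and IC50 is 50% displacement of total specifically bound label. Duplicate determinations include DuP 753 and saralasin as internal standards. Intraassay variability 5%, interassay 20%.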
# [2] = target: T2, Angiotensin II receptor (AT-1) type-1 (Rattus norvegicus, UniProt P29089+P25095); assay: Inhibition of [125I]-[Sar1,Ile8]Ang II binding at rat angiotensin II (type 1) receptor.; assay type: protein assay
# T2 sequence (P29089 whole entry): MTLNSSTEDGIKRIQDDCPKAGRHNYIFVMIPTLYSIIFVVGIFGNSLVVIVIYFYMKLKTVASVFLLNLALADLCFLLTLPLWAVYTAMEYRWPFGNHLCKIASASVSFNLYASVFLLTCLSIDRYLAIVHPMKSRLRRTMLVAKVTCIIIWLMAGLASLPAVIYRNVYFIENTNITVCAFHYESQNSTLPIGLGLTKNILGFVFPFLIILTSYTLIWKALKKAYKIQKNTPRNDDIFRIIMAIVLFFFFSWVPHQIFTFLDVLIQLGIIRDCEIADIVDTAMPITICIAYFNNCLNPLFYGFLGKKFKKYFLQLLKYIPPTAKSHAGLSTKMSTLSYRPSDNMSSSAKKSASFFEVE
# T2 sequence (P25095 whole entry): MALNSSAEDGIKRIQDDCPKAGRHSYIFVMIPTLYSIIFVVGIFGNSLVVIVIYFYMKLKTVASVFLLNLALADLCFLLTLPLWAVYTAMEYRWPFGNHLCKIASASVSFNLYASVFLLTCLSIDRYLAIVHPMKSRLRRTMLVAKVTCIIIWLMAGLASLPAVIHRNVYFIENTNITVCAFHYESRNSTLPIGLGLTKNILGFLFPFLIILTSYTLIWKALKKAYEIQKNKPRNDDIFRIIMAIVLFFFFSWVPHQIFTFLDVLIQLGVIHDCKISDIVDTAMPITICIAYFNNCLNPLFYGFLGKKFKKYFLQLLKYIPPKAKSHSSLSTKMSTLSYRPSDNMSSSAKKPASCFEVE
# How it was run: (§2)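 Rat isolated adrenal membrane homogenates with 10^-6 M PD123177 present to isolate the AT1 site. Radioligand is [125I][Sar1,Ile8]Ang II. IC50 is the concentration giving 50% displacement of total specifically bound radioligand. Run in duplicate against DuP 753 and saralasin as internal standards. Intraassay variability 5%, interassay 20%.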
# Rattus norvegicus = assay: Effective dose to lower blood pressure by 30 mmHg in renal hypertensive rats on peroral administration.; assay type: functional; conditions: po
# How it was run: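 Conscious renal artery-ligated hypertensive rats were dosed orally; vehicle was 0.05 mg/mL Na2CO3 in 0.5% methocel. Mean arterial pressure was monitored, n=6-9 per group. ED30 is the dose that lowers blood pressure by 30 mmHg.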
# [3] = target: T3, Angiotensin II receptor (Rattus norvegicus) (UniProt P29089+P25095+P35351); assay: Ratio of IC50 at Angiotensin II type 1 and angiotensin II type 2 receptors; assay type: protein assay
# How it was run: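 AT2 IC50 divided by AT1 IC50. Both come from [125I][Sar1,Ile8]Ang II displacement on rat adrenal membrane homogenates, with 10^-6 M losartan (AT2) or 10^-6 M PD123177 (AT1) present. Each was run in duplicate.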
# [4] = target: T1, Type-2 angiotensin II receptor; assay: Inhibitory concentration against Angiotensin II receptor type 2 with [125I]-[Sar1,Ile8]Ang II; how it was run: as §1
# [5] = target: T2, Angiotensin II receptor (AT-1) type-1; assay: Inhibitory concentration against Angiotensin II receptor type 1 with [125I]-[Sar1,Ile8]Ang II; assay type: protein assay; how it was run: as §2
# [6] = target: T3, Angiotensin II receptor (Rattus norvegicus); assay: Relative inhibition of angiotensin II receptor types 1 and 2; assay type: protein assay
# [7] = target: T3, Angiotensin II receptor (Rattus norvegicus); assay: Relative inhibition of angiotensin II type 2 and angiotension II type 1 receptors in modified assay; assay type: protein assay
# How it was run: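 Rat adrenal membrane homogenates with [125I][Sar1,Ile8]Ang II as radioligand. AT1 sites were measured with 10^-6 M PD123177 present and AT2 sites with 10^-6 M losartan present. IC50 is the concentration giving 50% displacement of specifically bound radioligand, run in duplicate against DuP 753 and saralasin standards. Intra-assay variability was 5% and inter-assay 20%. The value is the AT2 IC50 divided by the AT1 IC50.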
IC50 [1],IC50 [2],IC50 ratio [3],IC50 [4],IC50 [5],IC50 ratio [6],IC50 ratio [7],Structure (SMILES),ED30 (Rattus norvegicus)
0.49 nM,0.45 nM,1.09,,,,,CCCc1nc(CC)c(C(=O)CCN(C(=O)CC)c2cccnc2)n1Cc1ccc(-c2ccccc2S(=O)(=O)NC(=O)OCCC(C)C)cc1F,0.26 mg/kg
0.15 nM,0.2 nM,0.75,,,,,CCCCOC(=O)NS(=O)(=O)c1ccccc1-c1ccc(Cn2c(CCC)nc(CC)c2C(=O)CCN(C(=O)CCC)c2ccccc2)c(F)c1,1.5 mg/kg
0.1 nM,0.4 nM,0.25,,,,,CCCc1nc(CC)c(C(=O)CCN(C(=O)c2ccncc2)c2ccccc2)n1Cc1ccc(-c2ccccc2S(=O)(=O)NC(=O)OCCC(C)C)cc1F,< 3 mg/kg
,3 nM,231,37 nM,0.16 nM,2.3,,CCCCOC(=O)NS(=O)(=O)c1ccccc1-c1ccc(Cn2c(CCC)nc(CC)c2C(=O)OC)c(Cl)c1,
0.16 nM,0.52 nM,0.31,,,,,CCCc1nc(CC)c(C(=O)CCN(C(=O)c2cccnc2)c2ccccn2)n1Cc1ccc(-c2ccccc2S(=O)(=O)NC(=O)OCCC(C)C)cc1F,0.9 mg/kg
1 nM,0.3 nM,3.3,,,,,CCCc1nc(CC)c(C(=O)CCN(C(=O)C(C)C)c2cccnc2)n1Cc1ccc(-c2ccccc2S(=O)(=O)NC(=O)OCCC(C)C)cc1F,
1 nM,0.3 nM,3.3,,,,,CCCc1nc(CC)c(C(=O)CCN(C(=O)c2cccnc2)c2cccnc2)n1Cc1ccc(-c2ccccc2S(=O)(=O)NC(=O)OCCC(C)C)cc1,
0.06 nM,0.1 nM,,,,,,CCCc1nc(CC)c(C(=O)CCN(C(=O)c2ccccc2)c2ccccc2)n1Cc1ccc(-c2ccccc2S(=O)(=O)NC(=O)OCCC(C)C)cc1F,
10 nM,0.3 nM,33,,,,,CCCCOC(=O)NS(=O)(=O)c1ccccc1-c1ccc(Cn2c(CCC)nc(CC)c2C(=O)CCN(CCCC)C(=O)c2ccccc2)c(F)c1,
1 nM,1 nM,1,10 nM,0.09 nM,,111,CCCCOC(=O)NS(=O)(=O)c1ccccc1-c1ccc(Cn2c(CCC)nc(CC)c2C(C)=O)c(F)c1,
3 nM,0.4 nM,7.5,,,,,CCCc1nc(CC)c(C(=O)CCN(C(C)=O)c2cccnc2)n1Cc1ccc(-c2ccccc2S(=O)(=O)NC(=O)OCCC(C)C)cc1F,
0.25 nM,0.32 nM,0.78,,,,,CCCC(=O)N(CCC(=O)c1c(CC)nc(CCC)n1Cc1ccc(-c2ccccc2S(=O)(=O)NC(=O)OCCC(C)C)cc1F)c1cccnc1,0.27 mg/kg
3 nM,1 nM,,40 nM,0.1 nM,3,,CCCc1nc(CC)c(C(=O)OC)n1Cc1ccc(-c2ccccc2S(=O)(=O)NC(=O)OCCC(C)C)cc1F,
0.22 nM,0.5 nM,0.44,,,,,CCCc1nc(CC)c(C(=O)CCN(C(=O)c2cccnc2)c2cccnc2)n1Cc1ccc(-c2ccccc2S(=O)(=O)NC(=O)OCCC(C)C)cc1F,0.26 mg/kg
0.18 nM,0.25 nM,0.7,,,,,CCCCOC(=O)NS(=O)(=O)c1ccccc1-c1ccc(Cn2c(CCC)nc(CC)c2C(=O)CCN(C(=O)c2ccccc2)c2ccccc2)c(F)c1,1.57 mg/kg
1 nM,0.7 nM,1.4,,,,,CCCc1nc(CC)c(C(=O)CCN(C(=O)c2ccncc2)c2cccnc2)n1Cc1ccc(-c2ccccc2S(=O)(=O)NC(=O)OCCC(C)C)cc1F,0.4 mg/kg
1 nM,0.4 nM,2.5,,,,,CCCC(=O)N(CCC(=O)c1c(CC)nc(CCC)n1Cc1ccc(-c2ccccc2S(=O)(=O)NC(=O)OCCC(C)C)cc1)c1cccnc1,
